# In ChEMBL document CHEMBL5661969, “Preclinical evaluation of a potent novel DNA-dependent protein kinase inhibitor NU7441” (Cancer Res, 2006):
# Activity calls are given as the source filed them. The calls are words filed in the database; no cut-off is given here.
# What was measured:
# [1] = Cytotoxicity against Chinese hamster DNA-PK deficient V3 cells assessed as reduction in cell survival measured after 16 hrs by crystal violet staining based assay; assay type: toxicity, Cricetulus griseus; settings: v3, 16 h
# Summary of the method: (§1)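 V3 (DNA-PKcs-deficient CHO) and V3-YAC (human DNA-PKcs YAC, kept on G-418 500 μg/mL) cells were grown in RPMI/10% FBS. Exponential cells were exposed to agent in 0.5% DMSO for 16 h, then trypsinized and reseeded at 100–100,000 per dish in drug-free medium. Colonies were stained with crystal violet after 10–14 days and counted. Survival is relative to 0.5% DMSO controls.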
# [2] = Cytotoxicity against Chinese hamster DNA-PK proficient V3-YAC cells assessed as reduction in cell survival measured after 16 hrs by crystal violet staining based assay; assay type: toxicity, Cricetulus griseus; summary of the method: as §1
# [3] = Selectivity ratio of LD90 for cytotoxicity against Chinese hamster DNA-PK proficient V3-YAC cells to LD90 for cytotoxicity against Chinese hamster DNA-PK deficient V3 cells; assay type: toxicity, cell-based, Cricetulus griseus
# Summary of the method: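 Clonogenic survival of V3 and V3-YAC Chinese hamster ovary cells, RPMI/10% FBS, V3-YAC kept under G-418 at 500 μg/mL. Colonies read 10–14 days later. LD90 is the dose or concentration killing 90%, and the LD90 ratio gives the fold change.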
# [4] = tested on: SW-620; assay: Induction of DNA damage in human SW620 cells assessed as increase in formation of gamma-H2AX phosphorylation foci per cell at 1 umol/L preincubated for 1 hr followed by compound washout and measured after 30 mins by DAPI staining based immunofluorescence microscopic analysis; assay type: functional; settings: dose 1 µmol/L
# Summary of the method: (§2)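 SW620 cells on coverslips at 50–70% confluence, preincubated 1 h ± 1 μmol/L agent, then 1 μmol/L etoposide for 1 h, washed three times, and kept ± agent for up to 24 h. Fixation in −20 °C methanol, then anti-γH2AX Ser139 antibody with FITC secondary and DAPI mounting. Foci counted in 30 nuclei from three areas per sample, in triplicate.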
# [5] = tested on: SW-620; assay: Induction of DNA damage in human SW620 cells assessed as loss of gamma-H2AX phosphorylation foci formation at 1 umol/L preincubated for 1 hr followed by compound washout and measured after 4 hrs by DAPI staining based immunofluorescence microscopic analysis relative to control; assay type: functional; settings: dose 1 µmol/L, at 1 µM; summary of the method: as §2
# [6] = tested on: SW-620; assay: Induction of DNA damage in human SW620 cells assessed as loss of gamma-H2AX phosphorylation foci formation at 1 umol/L preincubated for 1 hr followed by compound washout and measured after 16 hrs by DAPI staining based immunofluorescence microscopic analysis relative to control; assay type: functional; settings: dose 1 µmol/L, at 1 µM; summary of the method: as §2
# [7] = tested on: SW-620; assay: Cell cycle arrest in human SW620 cells assessed as increase in G2-M-phase cell population at 0.1 uM measured after 16 hrs by propidium iodide staining based flow cytometry relative to control; assay type: functional
# [8] = tested on: SW-620; assay: Cell cycle arrest in human SW620 cells assessed as reduction in S-phase cell population at 0.1 uM measured after 16 hrs by propidium iodide staining based flow cytometry; assay type: functional
# [9] = molecular target: T1, DNA-dependent protein kinase catalytic subunit (Homo sapiens, UniProt P78527); assay: Inhibition of DNA-PK in human SW480 cells assessed potentiation of ionizing radiation-induced cytotoxicity by measuring ratio of cytotoxic agent required to kill 90% of the cells in the absence and presence of compound; assay type: cell-based
# [10] = molecular target: T1, DNA-dependent protein kinase catalytic subunit; assay: Inhibition of DNA-PK in human HCT-116 cells assessed as potentiation of ionizing radiation-induced cytotoxicity relative to radiation alone; assay type: cell-based
# [11] = molecular target: T1, DNA-dependent protein kinase catalytic subunit; assay: Inhibition of DNA-PK in human HCT-116 cells assessed as potentiation of etoposide-induced cytotoxicity relative to etoposide alone; assay type: cell-based
# [12] = tested on: SW-620; assay: Cell cycle arrest in human SW620 cells assessed as increase in G2-M-phase cell population at 10 nM measured after 16 hrs by propidium iodide staining based flow cytometry relative to control; assay type: functional
# [13] = tested on: SW-620; assay: Cell cycle arrest in human SW620 cells assessed as reduction in S-phase cell population at 10 nM measured after 16 hrs by propidium iodide staining based flow cytometry; assay type: functional
# [14] = Toxicity in human SW620 cell xenografted athymic nude CD1 mouse assessed as maximum body weight loss at 11.35 mg/kg, ip administered 5 times daily for 5 days relative to control; assay type: organism-based, SW-620; settings: in vivo, 120 h, time 5 day
# [15] = tested on: SW-620; assay: Antitumor activity against human SW620 cells xenografted in athymic nude CD1 mouse assessed as tumor growth delay at 11.35 mg/kg, ip administered 5 times daily for 5 days; assay type: functional; settings: time 5 day
# [16] = Inhibition of ATM in Chinese hamster DNA-PK proficient V3-YAC cells assessed as potentiation of ionizing radiation-induced cytotoxicity by measuring fold change in radiation LD90 at 10 umol/L preincubated for 1 hr followed by gamma-irradiation and measured after 16 hrs by crystal violet staining based assay relative to radiation alone; parameters: species or system Cricetulus griseus; settings: dose 10 µmol/L; time 17 hrs; condition cancer
# [17] = Inhibition of ATM in Chinese hamster DNA-PK proficient V3-YAC cells assessed as potentiation of etoposide-induced cytotoxicity by measuring fold change in etoposide LD90 at 10 umol/L measured after 16 hrs by crystal violet staining based assay relative to etoposide alone; parameters: species or system Cricetulus griseus; settings: dose 10 µmol/L, condition cancer
# [18] = Cytotoxicity against Chinese hamster DNA-PK deficient V3 cells assessed as increase in etoposide-induced cytotoxicity by measuring fold change in etoposide LD90 at 10 umol/L measured after 16 hrs by crystal violet staining based assay relative to etoposide alone; assay type: toxicity, cell-based, Cricetulus griseus; settings: v3, 16 h, 10 µM, dose 10 µmol/L
# T1 sequence (P78527 whole entry): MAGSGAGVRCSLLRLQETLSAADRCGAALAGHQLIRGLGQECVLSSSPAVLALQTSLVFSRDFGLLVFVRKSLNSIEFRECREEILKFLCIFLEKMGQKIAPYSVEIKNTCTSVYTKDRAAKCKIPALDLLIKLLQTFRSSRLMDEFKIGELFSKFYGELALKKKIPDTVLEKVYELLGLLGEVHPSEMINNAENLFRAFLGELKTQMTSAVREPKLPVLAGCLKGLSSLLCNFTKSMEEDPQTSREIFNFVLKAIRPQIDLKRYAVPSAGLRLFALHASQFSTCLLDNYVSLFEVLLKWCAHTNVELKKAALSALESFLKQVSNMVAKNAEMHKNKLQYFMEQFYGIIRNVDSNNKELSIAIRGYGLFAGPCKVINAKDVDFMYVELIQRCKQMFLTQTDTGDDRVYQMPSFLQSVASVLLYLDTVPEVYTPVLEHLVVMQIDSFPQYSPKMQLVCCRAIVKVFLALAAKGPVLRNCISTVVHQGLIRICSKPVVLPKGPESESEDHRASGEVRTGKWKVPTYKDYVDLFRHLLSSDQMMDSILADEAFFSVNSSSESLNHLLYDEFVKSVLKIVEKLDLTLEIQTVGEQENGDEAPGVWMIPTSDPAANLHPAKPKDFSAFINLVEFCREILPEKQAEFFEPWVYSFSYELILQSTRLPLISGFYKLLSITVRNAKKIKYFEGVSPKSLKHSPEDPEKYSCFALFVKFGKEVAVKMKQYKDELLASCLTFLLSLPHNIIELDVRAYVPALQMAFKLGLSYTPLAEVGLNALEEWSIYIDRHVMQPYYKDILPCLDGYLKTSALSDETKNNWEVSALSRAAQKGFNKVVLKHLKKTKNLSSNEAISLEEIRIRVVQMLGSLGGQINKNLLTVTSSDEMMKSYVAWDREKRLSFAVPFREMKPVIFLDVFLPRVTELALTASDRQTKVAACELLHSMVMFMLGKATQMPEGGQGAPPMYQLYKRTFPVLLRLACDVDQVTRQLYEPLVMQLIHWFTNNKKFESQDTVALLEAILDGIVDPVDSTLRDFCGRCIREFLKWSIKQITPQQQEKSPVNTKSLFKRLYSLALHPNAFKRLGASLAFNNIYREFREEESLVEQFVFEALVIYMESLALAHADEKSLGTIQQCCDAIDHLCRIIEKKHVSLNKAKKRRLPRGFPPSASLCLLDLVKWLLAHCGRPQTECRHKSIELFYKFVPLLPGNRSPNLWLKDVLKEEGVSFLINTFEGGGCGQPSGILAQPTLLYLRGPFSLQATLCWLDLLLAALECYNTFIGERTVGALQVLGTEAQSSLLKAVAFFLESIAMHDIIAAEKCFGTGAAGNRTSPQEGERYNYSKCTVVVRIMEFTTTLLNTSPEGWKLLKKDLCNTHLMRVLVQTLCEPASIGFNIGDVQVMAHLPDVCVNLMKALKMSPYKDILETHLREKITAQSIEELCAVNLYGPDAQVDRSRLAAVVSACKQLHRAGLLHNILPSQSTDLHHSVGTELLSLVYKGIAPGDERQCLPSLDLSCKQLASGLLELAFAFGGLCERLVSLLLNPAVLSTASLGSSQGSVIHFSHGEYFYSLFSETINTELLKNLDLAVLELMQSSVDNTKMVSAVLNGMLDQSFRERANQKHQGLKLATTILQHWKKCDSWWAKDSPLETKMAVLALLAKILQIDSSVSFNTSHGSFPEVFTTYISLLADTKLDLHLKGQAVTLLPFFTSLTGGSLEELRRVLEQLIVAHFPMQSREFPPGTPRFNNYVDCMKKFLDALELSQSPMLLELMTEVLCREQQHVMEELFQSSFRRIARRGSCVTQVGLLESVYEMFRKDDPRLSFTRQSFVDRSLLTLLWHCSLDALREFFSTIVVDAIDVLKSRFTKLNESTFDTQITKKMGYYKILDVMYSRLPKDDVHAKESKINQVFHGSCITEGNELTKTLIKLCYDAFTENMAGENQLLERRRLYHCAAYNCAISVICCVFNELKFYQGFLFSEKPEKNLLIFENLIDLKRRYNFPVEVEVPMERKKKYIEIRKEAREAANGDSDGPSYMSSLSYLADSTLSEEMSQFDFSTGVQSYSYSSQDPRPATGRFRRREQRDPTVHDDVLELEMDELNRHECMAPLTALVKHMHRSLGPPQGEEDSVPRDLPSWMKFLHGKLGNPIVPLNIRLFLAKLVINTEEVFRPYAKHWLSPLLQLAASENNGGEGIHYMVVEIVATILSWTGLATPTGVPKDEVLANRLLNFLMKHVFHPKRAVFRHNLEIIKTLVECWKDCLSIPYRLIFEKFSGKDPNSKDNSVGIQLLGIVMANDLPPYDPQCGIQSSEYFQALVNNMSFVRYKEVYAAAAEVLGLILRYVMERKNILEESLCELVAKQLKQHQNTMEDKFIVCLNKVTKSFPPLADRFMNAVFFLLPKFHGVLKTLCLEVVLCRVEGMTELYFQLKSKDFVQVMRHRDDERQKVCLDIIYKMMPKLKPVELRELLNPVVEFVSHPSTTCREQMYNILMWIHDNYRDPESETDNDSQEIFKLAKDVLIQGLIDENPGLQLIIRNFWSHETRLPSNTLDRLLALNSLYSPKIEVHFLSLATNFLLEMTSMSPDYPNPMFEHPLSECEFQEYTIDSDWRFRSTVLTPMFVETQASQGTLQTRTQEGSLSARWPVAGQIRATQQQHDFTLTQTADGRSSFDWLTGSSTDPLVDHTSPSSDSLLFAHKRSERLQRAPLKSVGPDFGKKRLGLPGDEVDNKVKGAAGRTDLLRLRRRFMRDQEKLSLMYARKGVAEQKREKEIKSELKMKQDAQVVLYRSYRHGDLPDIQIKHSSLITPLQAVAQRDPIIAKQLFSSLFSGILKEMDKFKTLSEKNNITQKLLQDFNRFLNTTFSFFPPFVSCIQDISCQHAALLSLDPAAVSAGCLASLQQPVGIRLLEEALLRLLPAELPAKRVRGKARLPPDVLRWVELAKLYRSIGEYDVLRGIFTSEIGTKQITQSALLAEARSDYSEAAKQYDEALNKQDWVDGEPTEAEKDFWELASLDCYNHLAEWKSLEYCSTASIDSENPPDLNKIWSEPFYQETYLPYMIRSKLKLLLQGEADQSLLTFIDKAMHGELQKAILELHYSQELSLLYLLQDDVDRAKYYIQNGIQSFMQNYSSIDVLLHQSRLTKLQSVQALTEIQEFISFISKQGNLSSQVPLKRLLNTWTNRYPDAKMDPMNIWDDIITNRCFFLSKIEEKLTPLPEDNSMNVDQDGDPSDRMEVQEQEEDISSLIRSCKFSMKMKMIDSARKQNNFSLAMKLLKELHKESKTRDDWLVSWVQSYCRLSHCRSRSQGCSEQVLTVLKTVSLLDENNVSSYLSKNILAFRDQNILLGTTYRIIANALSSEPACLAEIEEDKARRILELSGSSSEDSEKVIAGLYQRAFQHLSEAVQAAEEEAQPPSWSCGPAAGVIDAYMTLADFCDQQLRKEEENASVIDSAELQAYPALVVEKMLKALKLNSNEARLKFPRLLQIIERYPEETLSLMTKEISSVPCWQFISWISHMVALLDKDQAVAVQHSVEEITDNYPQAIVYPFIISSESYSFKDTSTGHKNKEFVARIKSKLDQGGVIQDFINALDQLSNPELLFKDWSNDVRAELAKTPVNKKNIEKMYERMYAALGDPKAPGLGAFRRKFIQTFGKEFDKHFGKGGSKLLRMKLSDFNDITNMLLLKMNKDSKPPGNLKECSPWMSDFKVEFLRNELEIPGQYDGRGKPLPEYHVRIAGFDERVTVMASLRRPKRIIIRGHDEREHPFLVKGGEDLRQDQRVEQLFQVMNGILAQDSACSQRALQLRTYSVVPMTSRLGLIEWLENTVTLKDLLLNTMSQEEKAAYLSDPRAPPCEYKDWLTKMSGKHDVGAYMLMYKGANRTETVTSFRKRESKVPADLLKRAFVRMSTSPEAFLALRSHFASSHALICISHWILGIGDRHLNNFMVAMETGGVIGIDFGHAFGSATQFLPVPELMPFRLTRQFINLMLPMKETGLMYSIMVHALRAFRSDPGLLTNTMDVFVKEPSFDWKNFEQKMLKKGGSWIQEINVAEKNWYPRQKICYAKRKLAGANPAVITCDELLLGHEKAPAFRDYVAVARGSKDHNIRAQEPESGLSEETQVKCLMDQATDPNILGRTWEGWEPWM
compound,measurement,setting,value
COc1cc([C@@H]2c3cc4c(cc3[C@@H](O[C@@H]3O[C@@H]5CO[C@@H](C)O[C@H]5[C@H](O)[C@H]3O)[C@H]3COC(=O)[C@H]23)OCO4)cc(OC)c1O [ETOPOSIDE],LD90,[1],0.6 µmol/L
same,LD90,[2],1.8 µmol/L
same,selectivity ratio,[3],3
same,Activity,[4],22
same,Activity,[5],39%
same,Activity,[6],5.3%
same,Activity,[7],83%
same,Activity,[8],Active
COC[C@H]1OC(=O)c2coc3c2[C@@]1(C)C1=C(C3=O)[C@@H]2CCC(=O)[C@@]2(C)C[C@H]1OC(C)=O,Ratio,[9],2.8
O=c1cc(N2CCOCC2)oc2c(-c3ccccc3)cccc12,Ratio,[9],1.9
CC(=O)c1ccc(N2CCOCC2)cc1O,fold change (FC),[10],4
same,fold change (FC),[11],15
COc1cccc2c1C(=O)c1c(O)c3c(c(O)c1C2=O)C[C@@](O)(C(=O)CO)C[C@@H]3O[C@H]1C[C@H](N)[C@H](O)[C@H](C)O1 [DOXORUBICIN],Activity,[12],158%
same,Activity,[13],Active
COc1cc([C@@H]2c3cc4c(cc3[C@@H](O[C@@H]3O[C@@H]5CO[C@@H](C)O[C@H]5[C@H](O)[C@H]3O)[C@H]3COC(=O)[C@H]23)OCO4)cc(OC)c1OP(=O)(O)O [ETOPOSIDE PHOSPHATE],Activity,[14],6%
same,Time,[15],2.7 days
O=c1cc(-c2cccc3c2Sc2ccccc2S3)oc(N2CCOCC2)c1 [KU-55933],fold change (FC),[16],2
same,fold change (FC),[17],6
same,fold change (FC),[18],6
